Source: ChEMBL document CHEMBL1157573, “BRAF inhibitors based on an imidazo[4,5]pyridin-2-one scaffold and a meta substituted middle ring” (J Med Chem, 2010)

Tests used:
[1] = molecular target: T1, Serine/threonine-protein kinase B-raf (Homo sapiens, UniProt P15056, V600E); experiment: Inhibition of human BRAF V600E mutant expressed in Sf9 cells
[2] = molecular target: T1, Serine/threonine-protein kinase B-raf; experiment: Inhibition of BRAF V600E mutant-mediated ERK phosphorylation in human WM266.4 cells; type: cell-based
[3] = Antiproliferative activity against human WM266.4 cells after 6 days by SRB assay; type: functional; settings: WM 266-4, 144 h
In short: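 SRB cell proliferation assay on WM266.4 melanoma cells, which carry mutant BRAF. Growth inhibition is reported as GI50.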

[4] = Antiproliferative activity against human WM1361 cells after 5 days by SRB assay; settings: WM1361, 120 h
[5] = Antiproliferative activity against human WM266.4 cells after 5 days by SRB assay; settings: WM 266-4, 120 h

T1 sequence (P15056 2-766 V600E limits assumed): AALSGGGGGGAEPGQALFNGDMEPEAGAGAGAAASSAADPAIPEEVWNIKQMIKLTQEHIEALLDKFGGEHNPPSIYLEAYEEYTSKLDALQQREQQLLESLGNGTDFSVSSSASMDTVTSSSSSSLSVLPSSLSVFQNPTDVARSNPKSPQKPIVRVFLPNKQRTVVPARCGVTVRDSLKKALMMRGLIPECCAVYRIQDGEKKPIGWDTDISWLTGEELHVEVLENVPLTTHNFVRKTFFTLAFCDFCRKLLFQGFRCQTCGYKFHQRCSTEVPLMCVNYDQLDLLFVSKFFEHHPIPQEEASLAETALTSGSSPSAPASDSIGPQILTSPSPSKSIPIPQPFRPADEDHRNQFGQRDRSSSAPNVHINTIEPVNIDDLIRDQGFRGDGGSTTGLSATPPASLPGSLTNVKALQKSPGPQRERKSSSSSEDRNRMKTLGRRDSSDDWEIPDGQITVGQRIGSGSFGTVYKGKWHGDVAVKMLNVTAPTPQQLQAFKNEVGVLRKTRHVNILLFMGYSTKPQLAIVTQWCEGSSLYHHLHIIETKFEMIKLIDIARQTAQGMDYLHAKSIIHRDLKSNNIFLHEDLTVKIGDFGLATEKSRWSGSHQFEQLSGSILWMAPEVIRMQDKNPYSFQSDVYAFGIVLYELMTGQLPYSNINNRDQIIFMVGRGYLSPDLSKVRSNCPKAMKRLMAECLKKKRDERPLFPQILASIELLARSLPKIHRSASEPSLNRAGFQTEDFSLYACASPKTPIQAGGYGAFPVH

For `O=C(Nc1cc(Oc2ccnc3[nH]c(=O)[nH]c23)c(F)cc1F)c1cccc(OC(F)(F)F)c1`, the IC50 [1] was 10 nM, the IC50 [2] was 6900 nM and the GI50 [3] was 4600 nM.

With `O=C(Nc1cc(Cl)cc(Oc2ccnc3[nH]c(=O)[nH]c23)c1)c1cccc(OC(F)(F)F)c1` the IC50 [1] was 33 nM, the IC50 [2] was 11300 nM and the GI50 [3] was 1900 nM.

`O=C(Nc1cccc(Oc2ccnc3[nH]c(=O)[nH]c23)c1)Nc1ccc(Cl)c(C(F)(F)F)c1` showed an IC50 [1] of 15 nM, an IC50 [2] of 10700 nM and a GI50 [3] of 4200 nM.

In the case of `O=C(Nc1cccc(Oc2ccnc3[nH]c(=O)[nH]c23)c1)c1cc(OC(F)(F)F)ccc1F`, the IC50 [1] is reported as 43 nM, the IC50 [2] is reported as 15000 nM and the GI50 [3] is reported as 1200 nM.

`O=C(Nc1cccc(Oc2ccnc3[nH]c(=O)[nH]c23)c1)c1cccc(OC(F)(F)C(F)F)c1` showed an IC50 [1] of 23 nM, an IC50 [2] of 5700 nM and a GI50 [3] of 841 nM.

`O=C(Nc1cccc(Oc2ccnc3[nH]c(=O)[nH]c23)c1)c1cccc(OC(F)(F)F)c1F` gave an IC50 [1] of 15 nM, an IC50 [2] of 6700 nM and a GI50 [3] of 570 nM.

In the case of `O=C(Nc1cccc(Oc2ccnc3[nH]c(=O)[nH]c23)c1)c1cccc(OC(F)(F)F)c1`, the IC50 [1] is reported as 14 nM, the IC50 [2] is reported as 7560 nM and the GI50 [3] is reported as 1000 nM.

Molecule `O=C(Nc1cccc(Oc2ccnc3[nH]c(=O)[nH]c23)c1)c1cccc(N2CCCCC2)c1` has an IC50 [1] of 47 nM, an IC50 [2] of 15400 nM and a GI50 [3] of 9600 nM.

Molecule `CC(C)(C)c1cccc(C(=O)Nc2cccc(Oc3ccnc4[nH]c(=O)[nH]c34)c2)c1` has an IC50 [1] of 17 nM, an IC50 [2] of 3500 nM and a GI50 [3] of 1830 nM.

Molecule `O=C(Nc1cc(F)cc(Oc2ccnc3[nH]c(=O)[nH]c23)c1)c1cccc(OC(F)(F)F)c1` has an IC50 [1] of 33 nM, an IC50 [2] of 16000 nM and a GI50 [3] of 2400 nM.

In the case of `O=C(Nc1cccc(Oc2ccnc3[nH]c(=O)[nH]c23)c1)Nc1cc(C(F)(F)F)ccc1F`, the IC50 [1] is reported as 26 nM, the IC50 [2] is reported as 12200 nM and the GI50 [3] is reported as 1600 nM.

With `O=C(Nc1cccc(Oc2ccnc3[nH]c(=O)[nH]c23)c1)c1cccc(SC(F)(F)F)c1` the IC50 [1] was 5 nM, the IC50 [2] was 6480 nM and the GI50 [3] was 5100 nM.

For `CNC(=O)c1cc(Oc2ccc(NC(=O)Nc3ccc(Cl)c(C(F)(F)F)c3)cc2)ccn1` [SORAFENIB], the GI50 [4] was 4340 nM and the GI50 [5] was 4930 nM.
